Test results: PMC3982714 (International Journal of Oncology, 2012)
Where two headings read alike, the source gives them in different places.

Key:
[1] = Pharmacokinetics, HPLC analysis of plasma; assay type: in vivo, Fisher 344 rats
[2] = system: PGE2; experiment: PGE2 in culture media of LPS-stimulated macrophages by ELISA; assay type: cell-based, mouse; settings: RAW 264.7 macrophages, 130 μM for 12 h, then LPS 100 ng/ml overnight
Outline: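 RAW 264.7 mouse macrophages grown in DMEM. 1.5×10⁶ cells pre-incubated 12 h with test compound at 130 μM, then stimulated with LPS 100 ng/ml overnight. PGE2 in culture media measured by ELISA. Mean ± SEM, ANOVA.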

[3] = system: β-catenin; experiment: Immunofluorescent staining of β-catenin in colon sections of AOM rats; assay type: in vivo, rat; settings: AOM study, 40 weeks
[4] = system: NF-κB subunit p65; experiment: Western blot of p65 in nuclear extracts of HCT116 cells; assay type: cell-based, human
Outline: (§1)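 HCT116 cells grown in RPMI-1640. Cytoplasmic and nuclear fractions prepared by lysis, with NP-40 added at a later step; supernatant taken as cytoplasm. Nuclei washed, then resuspended in extraction buffer and pelleted. Standard western blot. Probes: rabbit anti-phospho-p65 (Ser276) for p65; mouse anti-β-catenin for β-catenin.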

[5] = system: NF-κB subunit p65; experiment: Immunofluorescent staining of phospho-p65 in colon sections of AOM rats; assay type: in vivo, rat; settings: AOM study, 40 weeks
Outline: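 Colons from rats killed at week 40 were formalin-fixed and paraffin-embedded; 4 μm sections cut. Antigen retrieval by microwaving 15 min in 0.01 mol/l citrate, pH 6.0. Blocked with 5% donkey serum 30 min. Rabbit anti-phospho-p65 (Ser276) with mouse anti-β-catenin, or control IgG, applied overnight at 4°C. Fluorescent donkey secondaries 1 h at room temperature. Viewed by fluorescence microscopy.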

[6] = system: β-catenin; experiment: Western blot of β-catenin in nuclear extracts of HCT116 cells; assay type: cell-based, human
Outline: as §1

[7] = system: AOM-induced colonic ACF and tumors; assay type: in vivo, Fisher 344 rats; settings: for Weight: average ± SE
Outline: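 Male Fisher 344 rats, 3–4 weeks old, about 90 g, acclimated 1 week. AOM 15 mg/kg or saline given s.c. once weekly for 2 weeks. […] Rats weighed weekly. Week-20 colons formalin-fixed 24 h, stained with 0.2% methylene blue 3–5 min; ACF counted microscopically. Week-40 tumors counted; long and short diameters measured. Mean ± SEM, ANOVA.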

[8] = assay type: in vivo, Fisher 344 rats; settings: 7 days
Outline: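 Male Fisher 344 rats, 8–9 weeks old, 7 per group. […] Killed by CO2 1 h after the last dose. Stomach, small intestine and colon inspected for ulcers under magnification, then formalin-fixed for histology. Heart, liver, lung and kidney collected for toxicity analysis.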

[9] = cited from earlier work
[10] = 20 weeks, saline, diet IBU 500 ppm or p-IBU 900 ppm
[11] = 40 weeks, saline, diet IBU 500 ppm or p-IBU 900 ppm

**Q.** Which results are given for CC(C(=O)O)c1ccc(C(O)C(C)C)cc1 (stereo not drawn) [1-OH-ibuprofen]?
**A.** plasma level of metabolite ([1]; 20 weeks (first value)): 4000 nM; plasma level of metabolite ([1]; 40 weeks): undetectable

**Q.** Which results are given for CC(C(=O)O)c1ccc(CC(C)(C)O)cc1 (stereo not drawn) [2-OH-ibuprofen]?
**A.** plasma level of metabolite ([1]; group fed a diet of ibuprofen): 99000 nM; plasma level of metabolite ([1]; group fed a diet of p-ibuprofen): 102000 nM

**Q.** For CC(Cc1ccc(C(C)C(=O)O)cc1)C(=O)O (stereo not drawn) [carboxy-ibuprofen], which “plasma level of metabolite” value ([1]; 20 weeks (first value)) is on record?
**A.** The value was 3000 nM.

**Q.** And the “plasma level of metabolite” value ([1]; 40 weeks)?
**A.** Its value is 3000 nM.

**Q.** Which “suppression of PGE2 production compared to LPS-treated control” value [2] does the source give for CC(C)Cc1ccc(C(C)C(=O)O)cc1 (stereo not drawn) [ibuprofen, Ibuprofen] here?
**A.** Its value is 84.1%.

**Q.** What about the “effect on AOM-induced β-catenin cytoplasmic accumulation and nuclear translocation” value [3] of the same compound?
**A.** The value was “reduced”.

**Q.** And the “nuclear translocation of the NF-κB subunit p65 (NF-κB activation)” value [4]?
**A.** Its value is “inhibitory effect was not observed”.

**Q.** And the “effect on phosphorylation of p65 (NF-κB activation)” value [5]?
**A.** The value was “not ibuprofen inhibited”.

**Q.** What about the “β-catenin levels in nuclear extracts compared to vehicle-treated control” value [6] of the same compound?
**A.** Its value is “markedly decreased”.

**Q.** What about the Weight ([7]; 20 weeks, AOM, diet IBU 500 ppm or p-IBU 900 ppm) of the same compound?
**A.** Its Weight is 406±118.91.

**Q.** What about the “ACFs (ACF multiplicity)” value [7, 10] of the same compound?
**A.** Its value is 0.

**Q.** What about the Tumors [7, 10] of the same compound?
**A.** The Tumors was 0.

**Q.** And the Weight [7, 10]?
**A.** Its Weight is 416±6.11.

**Q.** And the Weight ([7]; 40 weeks, AOM, diet IBU 500 ppm or p-IBU 900 ppm)?
**A.** Its Weight is 432±8.84.

**Q.** And the ACFs [7, 11]?
**A.** The ACFs was 0.

**Q.** What about the “Tumors (tumor multiplicity)” value [7, 11] of the same compound?
**A.** The value was 0.

**Q.** What about the Weight [7, 11] of the same compound?
**A.** Its Weight is 431±15.43.

**Q.** What about the “reduction of the multiplicity of ACF compared with vehicle” value ([7]; week 20, AOM rats, diet ibuprofen 500 ppm or p-ibuprofen 900 ppm) of the same compound?
**A.** Its value is 37.9%.

**Q.** What about the “reduction of the multiplicity of colon tumors compared with vehicle” value ([7]; week 40, AOM rats, diet ibuprofen 500 ppm or p-ibuprofen 900 ppm) of the same compound?
**A.** Its value is 56.6%.

**Q.** What about the “rats with stomach ulceration” value ([8]; ibuprofen 670 mg/kg by gavage, 7 rats) of the same compound?
**A.** Its value is 85.7%.

**Q.** And the “ulceration in stomach or intestine” value ([8]; low dose by gavage)?
**A.** Its value is “did not lead to ulceration”.

**Q.** Which “GI toxic side effects compared to the parent molecule” value [9] does the source give for CC(C)Cc1ccc(C(C)C(=O)NCC(=O)O)cc1 (stereo not drawn) [ibuprofen-NHCH2COOH] here?
**A.** Its value is “decreased”.

**Q.** Which “GI toxic side effects compared to the parent molecule” value [9] does the source give for CC(C)Cc1ccc(C(C)C(=O)OCCN(C)C)cc1.Cl (stereo not drawn) [ibuprofen-O(CH2)2N(CH3)2HCl] here?
**A.** Its value is “decreased”.

**Q.** Which “plasma level of metabolite” value ([1]; 20 weeks (first value)) does the source give for CC(C)Cc1ccc(C(C)C(=O)O[C@@H]2O[C@H](C(=O)O)[C@@H](O)[C@H](O)[C@H]2O)cc1 (stereo partly drawn) [ibuprofen-glucuronide] here?
**A.** The value was 1000 nM.

**Q.** And the “plasma level of metabolite” value ([1]; 40 weeks)?
**A.** The value was 1000 nM.
